From publication PMC2912410 (Bioconjugate chemistry, 2010)
Entries after “also recorded” stand apart in the source; their conditions may differ. One block for each molecule: values may come before it.

Key:
[1] = molecular target: hP2Y1 receptor (Homo sapiens, UniProt P47900); test: [125I]MRS2500 radioligand binding at hP2Y1 receptor in Sf9 insect cell membranes; conditions: for binding to the P2Y1 receptor (in words): [125I]MRS2500 binding; for fold weaker in binding than shortest homologue 20: comparison of Ki values
[2] = molecular target: P2Y1 receptor; conditions: competitive antagonist of the P2Y1 receptor; cited from earlier work
[3] = tested on: human platelets; test: ADP-induced aggregation of human washed platelets; type: cell-based; conditions: 1 μM, ADP 5 μM
Summary of the method: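 Washed human platelets: donor blood spun 175×g, 15 min, 37 °C; platelet-rich plasma spun 1570×g, 15 min; pellet washed twice in Tyrode's (pH 7.3, 0.35% human serum albumin); resuspended 3×10^5/μL with 0.02 U/mL apyrase, kept at 37 °C. Extent measured as maximum curve height above baseline.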

Chain of hP2Y1 receptor (P47900 whole entry): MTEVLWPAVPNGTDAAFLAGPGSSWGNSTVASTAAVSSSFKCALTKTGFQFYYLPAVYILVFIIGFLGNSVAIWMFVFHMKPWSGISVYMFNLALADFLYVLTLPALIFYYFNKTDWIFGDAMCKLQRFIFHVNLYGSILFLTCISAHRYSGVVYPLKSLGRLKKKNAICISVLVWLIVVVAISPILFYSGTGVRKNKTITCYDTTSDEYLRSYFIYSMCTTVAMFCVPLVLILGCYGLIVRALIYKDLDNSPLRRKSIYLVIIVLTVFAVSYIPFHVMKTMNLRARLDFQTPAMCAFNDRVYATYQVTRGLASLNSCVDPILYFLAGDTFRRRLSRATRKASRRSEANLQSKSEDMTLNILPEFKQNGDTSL

Molecule: (1'R,2'S,4'S,5'S)-4-{2-[(6-(6-(4-(Fluorosulfonyl)phenethylamino)-6-oxohex-1-ynyl)]-6-methylaminopurin-9-yl}-1-[(phosphato)-methyl]-2-(phosphato)-bicyclo[3.1.0]hexane [Compound 19]
binding to the P2Y1 receptor (in words) [1]: not appreciably potent; also recorded: weak in binding

Molecule: CNc1ncnc2c1ncn2[C@H]1C[C@H](OP(=O)(O)O)[C@@H](COP(=O)(O)O)O1 [Compound 1, N^6-methyl-2′-deoxyadenosine-3′,5′-bisphosphate]
Kb [2]: 102 nM

fold weaker in binding than shortest homologue 20 [1]: 20 – 30 fold
Molecule: CNc1nc(C#CCCCCc2cn(CCNC(C)=O)nn2)nc2c1ncn2[C@H]1C[C@H](OP(=O)(O)O)[C@]2(COP(=O)(O)O)C[C@H]12 [Compound 22, (1'R,2'S,4'S,5'S)-4-{2-[(6-(2-Acetamidoethyl)-1H-1,2,3-triazol-4-yl)-hex-1-yn-1-yl]-6-methylaminopurin-9-yl}-1-[(phosphato)-methyl]-2-(phosphato)-bicyclo[3.1.0]hexane]

Molecule: CNc1nc(C#CCCCC(=O)NCCNC(=O)CCCCCNC(=O)CCCCC2SCC3NC(=O)NC32)nc2c1ncn2[C@H]1C[C@H](OP(=O)(O)O)[C@]2(COP(=O)(O)O)C[C@H]12 (stereo partly drawn) [Compound 18, (1'R,2'S,4'S,5'S)-4-{2-[6-(6-Oxo-6-(2-(6-(5-(2-oxohexahydro-1H-thieno[3,4-d]imidazol-4-yl)pentanamido)hexanamido)ethylamino)hex-1-ynyl)]-6-methylaminopurin-9-yl}-1-[(phosphato)-methyl]-2-(phosphato)-bicyclo[3.1.0]hexane]
binding to the P2Y1 receptor (in words) [1]: more potent in binding than the shorter analogue 17

fold weaker in binding than shortest homologue 20 [1]: 20 – 30 fold
Molecule: CNc1nc(C#CCCCCCc2cn(CCNC(C)=O)nn2)nc2c1ncn2[C@H]1C[C@H](OP(=O)(O)O)[C@]2(COP(=O)(O)O)C[C@H]12 [Compound 23, (1'R,2'S,4'S,5'S)-4-{2-[(7-(2-Acetamidoethyl)-1H-1,2,3-triazol-4-yl)-hept-1-yn-1-yl]-6-methylaminopurin-9-yl}-1-[(phosphato)-methyl]-2-(phosphato)-bicyclo[3.1.0]hexane]

Molecule: CNc1nc(I)nc2c1ncn2[C@H]1C[C@H](OP(=O)(O)O)[C@]2(COP(=O)(O)O)C[C@H]12 [Compound 2, (1′R,2′S,4′S,5′S)-4-(2-iodo-6-methylamino-purin-9-yl)-1-[(phosphato)-methyl]-2-(phosphato)-bicyclo[3.1.0]hexane]
inhibition of platelet aggregation (in words) [3]: completely inhibited aggregation

binding to the P2Y1 receptor (in words) [1]: weak in binding
Molecule: (1'R,2'S,4'S,5'S)-4-{2-[(6-(6-Oxo-6-(2-(5-(2-oxohexahydro-1H-thieno[3,4-d]imidazol-4-yl)pentanamido)ethylamino)hex-1-ynyl)-1-propynyl]-6-methylaminopurin-9-yl}-1-[(phosphato)-methyl]-2-(phosphato)-bicyclo[3.1.0]hexane [Compound 17]
